In the library only some 2.7% were active in any assay of this set; here they are far more common.
MC4R antag cAMP – human MC4R antagonism in cAMP assay; P32245; inhibition, % at 6.5 µM; MC4R-expressing cells, MTII-stimulated cAMP, LANCE TR-FRET; 360,000 compounds, 0.48% hits;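 active = inhibition above its plate's cutoff, the mean of tested wells on that plate plus 3 SD, cut at about 29% in these data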;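 also: 0% = Melanotan II alone and 100% = Melanotan II plus saturating MCL0020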
Target sequence (P32245 whole entry, looked up): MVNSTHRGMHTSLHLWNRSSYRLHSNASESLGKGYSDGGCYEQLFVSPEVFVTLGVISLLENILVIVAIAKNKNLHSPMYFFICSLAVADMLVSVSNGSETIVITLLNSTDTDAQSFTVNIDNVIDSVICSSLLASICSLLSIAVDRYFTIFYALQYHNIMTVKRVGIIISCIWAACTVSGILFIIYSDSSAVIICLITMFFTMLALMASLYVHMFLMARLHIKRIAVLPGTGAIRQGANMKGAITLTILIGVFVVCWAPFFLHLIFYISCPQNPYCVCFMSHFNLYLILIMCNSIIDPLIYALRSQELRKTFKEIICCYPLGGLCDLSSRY
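Test system: U2OS cells stably expressing human melanocortin 4 receptor (MC4R); also added: Melanotan II challenge; compound: 6.5 µM single dose; timing: 30-min compound preincubation, 1-h Melanotan II challenge, 1-h detection, room temperature; signal: Eu-cAMP/anti-cAMP TR-FRET, emission 671 nm; repeats: one well per compound, no replicates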
NTR1 ag – activates human neurotensin receptor 1. P30989. NTR1-U2OS beta-arrestin-GFP spot imaging, agonist mode. activation, % at 20 µM. 330,000 compounds, 0.17% hits. AID 493036;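 active = activation at or above 40% of the spot to cytoplasm intensity ratio, with at least 20 cells analyzed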;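 also: 0% = DMSO without peptide and 100% = 100 nM NTR1 peptide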
Hep lipid drop – hepatic lipid droplet formation modulation. AML12 mouse hepatocytes, oleate lipid droplets, BODIPY imaging. inhibition, % at 6.5 µM. 240,000 compounds, 0.4% hits;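 active = lipid droplet intensity inhibited by at least 50%, with more than 500 cells counted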
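System: AML12 hepatocytes (mouse). Probe or stimulus: oleic acid at 100 µM to induce lipid droplet formation. Times: overnight treatment with compound plus oleate. Detection: Image-based BODIPY and DAPI two-channel analysis. Evaluation: percent inhibition of filter-corrected integrated lipid droplet intensity per well.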
HTR2A ag – mouse HTR2A agonism via beta-arrestin recruitment | P35363 | CHO-K1 mHTR2A beta-arrestin complementation, luminescence; percent of 30 µM serotonin response | activation, % at 7.6 µM | 360,000 compounds, 0.66% hits;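 active = activation above a run cutoff, the mean activation of all tested compounds plus 3 SD, cut at about 14% in these data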;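 also: 0% = plate median of compound wells and 100% = 30 µM serotonin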
MC4R barr agon – human MC4R agonism via beta-arrestin; P32245; U2OS MC4R beta-arrestin complementation, luminescence; percent of melanotan II response, DMSO zero; activation, % at 8.9 µM; 360,000 compounds, 0.98% hits; AID 540308;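 active = activation above a per-plate cutoff, the mean activation of sample wells on that plate plus 3 SD, cut at about 8% in these data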
PREPL inhibitor – inhibits the human prolyl oligopeptidase-like enzyme; recombinant PREPL, fluorescence polarization activity-based probe; inhibition, % at 5.96 µM; 320,000 compounds, 0.68% hits; AID 2751; in the data active = inhibition above about 43%;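 also: 0% = enzyme with DMSO and 100% = wells lacking enzyme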
OPRM1 ag – counter-screen for mouse HTR2A agonists: human mu opioid receptor agonists; activation, % at 9.3 µM; shares compounds with HTR2A ag; 2,300 compounds, 5.3% hits; U2OS OPRM1 beta-arrestin PathHunter, luminescence; DMSO 0%, DAMGO 9.3 µM 100%; AID 624380;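 active = mean activation above the mean of DMSO-only wells plus 3 SD, cut at about 0.5% in these data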
Target sequence (P35372 whole entry, looked up): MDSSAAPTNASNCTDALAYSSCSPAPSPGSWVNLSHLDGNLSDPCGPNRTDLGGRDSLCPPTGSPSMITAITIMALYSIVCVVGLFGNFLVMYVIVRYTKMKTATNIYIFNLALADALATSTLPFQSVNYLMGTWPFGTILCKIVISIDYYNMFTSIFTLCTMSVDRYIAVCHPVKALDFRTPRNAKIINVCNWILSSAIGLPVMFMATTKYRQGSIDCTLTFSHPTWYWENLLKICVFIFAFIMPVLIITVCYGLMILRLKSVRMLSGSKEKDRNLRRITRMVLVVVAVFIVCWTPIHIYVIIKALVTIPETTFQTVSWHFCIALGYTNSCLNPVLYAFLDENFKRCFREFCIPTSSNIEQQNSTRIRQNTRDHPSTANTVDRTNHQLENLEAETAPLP
HTR2A ag conf – mouse HTR2A agonism confirmed; shares compounds with HTR2A ag; CHO-K1 PathHunter beta-arrestin recruitment, luminescence; DMSO 0%, 30 µM serotonin 100%; activation, % at 7.6 µM; 2,300 compounds, 19% hits;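 active = mean activation across triplicates above the hit threshold derived in the original primary screen, cut at about 15% in these data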
Active calls of the source: *; nt = no result given.

SMILES | MC4R antag cAMP | NTR1 ag | Hep lipid drop | HTR2A ag | MC4R barr agon | PREPL inhibitor | OPRM1 ag | HTR2A ag conf
COc1ccc(C(=O)/C=C2\C(=O)Nc3ccc(Br)cc32)cc1 | -2 | nt | nt | 0 | 0 | nt | nt | nt
Cc1cccc(C)c1OCc1cc(C(=O)N2CCCC2c2nonc2C)no1 (stereo unspecified) | -1 | 5 | nt | 14* | 1 | 24 | 0 | 4
CC(=O)Nc1ccc(OCC(O)Cn2ccnc2)cc1 (stereo unspecified) | 0 | 3 | 3 | -1 | 0 | 13 | nt | nt
Cc1cccc(-c2cnc(C(O)Cc3ccccc3)[nH]2)c1 (stereo unspecified) | -1 | nt | nt | 1 | 1 | nt | nt | nt
O=C(NCC1CCCO1)c1cccc(S(=O)(=O)Nc2ccccc2Cl)c1 (stereo unspecified) | 0 | nt | nt | -6 | 0 | nt | nt | nt
Cc1cc2oc(=O)cc(Cn3ccnc3)c2cc1Cl | 3 | -2 | nt | 26* | -2 | -40 | -1 | -3
CCCCNC(=O)C1(C)CCCCN1C(=O)c1ccc2c(c1)CCO2 (stereo unspecified) | -2 | nt | nt | 18* | 1 | nt | 0 | 1
O=C(CCc1nnc(CCCCc2ccccc2)o1)NCCN1CCCCC1=O | 3 | 2 | -7 | 2 | -3 | -1 | nt | nt
CCOC(=O)C1=C(CSc2nccn2C)NC(=O)NC1c1cc(C)ccc1C (stereo unspecified) | -5 | 3 | 5 | 0 | 2 | 5 | nt | nt
CNc1ccc(C(=O)c2ccccc2C(=O)O)cc1[N+](=O)[O-] | 2 | 0 | 2 | 19* | -2 | 1 | -1 | -3
Cn1c(CC(=O)Nc2ccc(F)cc2)c(Sc2ccccc2)c2ccccc21 | -5 | 0 | 14 | -1 | 3 | 30 | nt | nt
CN1CCN(c2nc(-c3ccccc3)ncc2S(=O)(=O)c2ccccc2)CC1 | -3 | 0 | 7 | 38* | 0 | -45 | 0 | 29*
COc1ccc(N(CC(=O)N2CCN(c3cccc(C)c3C)CC2)S(=O)(=O)c2c(C)noc2C)cc1 | 6 | 1 | -34 | 0 | -1 | -12 | nt | nt
CC1(NC(=O)C2CCCCC2)CCS(=O)(=O)C1 (stereo unspecified) | 13 | 0 | 1 | 1 | -2 | 0 | nt | nt
COC(=O)c1ccc(C(=O)OC)c(-n2c(=O)c3ccccc3c3ccccc3c2=O)c1 | 25 | 26 | -1 | 1 | -1 | 21 | nt | nt
CC(=O)c1ccc(NC(=O)CCNS(=O)(=O)c2cccc3nonc23)cc1 | 26 | -2 | 6 | 36* | 1 | 41 | -1 | -4
O=C(Cc1ccc(NC(=O)C2CCCN(C(=O)C3CCC3)C2)cc1)Nc1ccc(C(=O)N2CCOCC2)cc1 (stereo unspecified) | 5 | nt | nt | 17* | 0 | nt | 0 | 1
CCOc1ccccc1NC(=O)N1CCCC1C(=O)NCc1ccco1 (stereo unspecified) | -6 | 2 | 40 | -5 | -1 | nt | nt | nt
O=[N+]([O-])c1cc(S(=O)(=O)Nc2cccc(Cl)c2)ccc1N/N=C/c1ccc(N2CCOCC2)cc1 | -4 | 2 | 0 | -4 | -2 | 13 | nt | nt
COc1ccc(N(CC(=O)NCCSCc2ccco2)S(=O)(=O)c2ccccc2)cc1Cl | 3 | 0 | -10 | -5 | -5 | 0 | nt | nt
C#CCOCCOCCOCCNc1nc(N2CCN(C(=O)[C@H]([C@@H](C)CC)n3cc([C@@H](N)CC(C)C)nn3)CC2)nc(N2CCN(C(=O)[C@H](Cc3cc4ccccc4[nH]3)n3cc([C@@H](N)C(C)CC)nn3)CC2)n1 (stereo partly specified) | nt | 4 | 16 | nt | nt | nt | nt | nt
C#CCN(C[C@H]1[C@H](OC(=O)NCCCCCC)[C@H](OC(=O)NCCCCCC)C[C@H]2C(=O)N(c3ccccc3)C(=O)[C@@H]12)S(=O)(=O)c1ccc(C)cc1 | -4 | nt | nt | 15* | 1 | nt | 0 | -6
O=C(Nc1ccccc1)C1CC2CCC1C2 (stereo unspecified) | 14 | 1 | -2 | 2 | 0 | -7 | nt | nt
CC1CCc2c(sc(Nc3nc4c(F)cccc4s3)c2C(N)=O)C1 (stereo unspecified) | 8 | 3 | 4 | 19* | -1 | 31 | 0 | 12
O=C(CN1C(=O)c2cccnc2Oc2ccc(Cl)cc21)N1CCOCC1 | 1 | 0 | 6 | 14* | -1 | -4 | 0 | 2
SMILES | MC4R antag cAMP | NTR1 ag | Hep lipid drop | HTR2A ag | MC4R barr agon | PREPL inhibitor | OPRM1 ag | HTR2A ag conf
Cc1cccn2c(=O)nc(SCC(=O)NCc3ccccc3)nc12 | 4 | 2 | nt | 15* | 0 | -5 | -1 | -4
Cc1ccc(NC(=O)CSc2nc(N)cc(=O)[nH]2)cc1S(=O)(=O)N1CCCCCC1 | 6 | 1 | nt | 16* | -2 | -4 | -1 | -5
O=CN1c2ccccc2CSc2ccccc21 | 11 | -1 | nt | 5 | 1 | 10 | nt | nt
CCCCN(c1nc2ccccc2nc1Cl)S(=O)(=O)c1ccc(C)cc1 | 6 | 5 | -7 | -8 | -1 | 6 | nt | nt
C[C@@H](c1ccccc1)N1C[C@H]2CCCN2c2cc(Br)ccc2S1(=O)=O | -8 | 1 | nt | -2 | -1 | nt | nt | nt
CC(C)OCCCNC(=O)c1cc(-c2cccs2)nc2ccccc12 | 8 | 1 | nt | -7 | 0 | 4 | nt | nt
Cc1cc(C)c(C(=O)C(C)OC(=O)Cn2cnc3c2c(=O)n(C)c(=O)n3C)cc1C (stereo unspecified) | 20 | 4 | nt | 1 | -2 | 7 | nt | nt
Cc1c(NC(=O)c2ccccc2NC(=O)COc2ccccc2)cccc1C(=O)O | 5 | 0 | 8 | 17* | -3 | -2 | 0 | 0
CC(C)CN(Cc1cc(=O)oc2cc(-c3ccccc3)c(O)cc12)CC(C)C | 12 | 14 | -15 | 16* | 11* | 15 | 2.3* | 22*
COc1ccc(OC)c(CN2CCN(C(=O)c3cccs3)CC2)c1 | -1 | 3 | nt | 33* | 0 | 10 | 0.8* | 91*
C#CCOCCOCCOCCNc1nc(N2CCN(C(=O)CCCCCCCCCCNC(=O)Cn3cc(CCCCCN)nn3)CC2)nc(N2CCN(C(=O)CCCCCCCCCCNC(=O)[C@@H]([C@H](C)O)n3cc(C)nn3)CC2)n1 | 4 | 1 | nt | -4 | -2 | 40 | nt | nt
CCCC[C@@H]1CNC(=O)C(=O)N1CCc1cc(C(F)(F)F)cc(C(F)(F)F)c1 | 0 | -2 | 27 | 15* | -1 | 7 | 0 | -2
OC(COCC1COc2ccccc2O1)CN1CCN(c2ccccc2F)CC1 (stereo unspecified) | -2 | 0 | nt | 15* | 4 | 9 | 0 | 36*
Cc1ccccc1NC(=O)c1cccc(NC(=O)c2ccco2)c1 | 6 | 0 | 0 | 15* | 0 | 8 | -1 | 0
CCOC(=O)C1CCCN(C(=O)c2cccc3ccccc23)C1 (stereo unspecified) | 16 | 0 | 1 | 17* | 0 | 2 | 0 | -3
CCC(=O)c1ccc(OCC(=O)OCc2csc(CC(=O)Nc3ccccc3C)n2)cc1 | 5 | nt | nt | 19* | 1 | nt | -1 | -5
COc1ccc(C(=O)NCCn2cc(SCC(N)=O)c3ccccc32)cc1 | -5 | 0 | 3 | 16* | -2 | 2 | -1 | -6
O=C(NC1CCS(=O)(=O)C1)C1CCCC1 (stereo unspecified) | 2 | 1 | nt | 7 | -3 | 1 | nt | nt

Screening results (PubChem)
